Measurements reported in paper PMC6936558 (Proceedings of the National Academy of Sciences of the …, 2019).
Values joined by “and” are separate entries in the source; they are usually repeats but may differ in a detail not shown here. Equal values may be shown once.

Columns and labels:
SpyCatcher003-555 = test: FRET or BRET
SpyCatcher003 [1] = test: SPR
SpyCatcher002-555 [2] = test: FRET or BRET
SpyCatcher003-sfGFP [3] = test: Comparison of stages of SpyTag development; type: biochemical; conditions: 10 nM each, 10 min, SPG buffer pH 7.0 + 0.2% BSA, 25 °C; n = 3
SpyCatcher002-sfGFP = conditions: cited from earlier work
SpyCatcher002-555 [4] = test: Stopped-flow FRET kinetics; type: binding, Streptococcus pyogenes; conditions: PBS pH 7.4, 25 °C; mean ± 1 SD, n = 4
Method in brief: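 Stopped-flow fluorescence with 1:1 mixing at 25 °C in PBS pH 7.4, excitation 480 nm, emission through a 515-nm long-pass filter. The SpyTag variant-mClover3 was at 100 nM final against pseudo-first-order SpyCatcher variant-555 at 400 to 1,000 nM. kon came from a linear fit of the first-phase kobs against SpyCatcher variant concentration.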

SpyCatcher003 [5] = test: Isothermal titration calorimetry; type: binding, Streptococcus pyogenes; conditions: PBS pH 7.4, 25 °C
SpyCatcher003 [6] = test: covalent reaction followed by SDS/PAGE with Coomassie staining
SpyCatcher003-sfGFP [7] = test: covalent reaction

SpyTag003 DA-mClover3 (peptide)
dissociation rate constant, first phase of the chase (90% of signal change) (SpyCatcher003-555): 0.009 s⁻¹
dissociation rate constant, second phase of the chase (10% of signal change) (SpyCatcher003-555): 0.002 s⁻¹
estimated Kd of one version of the complex (dissociation rate constant / kon) (SpyCatcher003-555): 3 nM and 13 nM
kobs2 (second phase) (SpyCatcher003-555): 0.08 s⁻¹
kobs3 (third phase) (SpyCatcher003-555): 0.004 s⁻¹
kon (SpyCatcher003-555): 680000 M⁻¹ s⁻¹

SpyTag003 DA-MBP (peptide)
Kd (SpyCatcher003 [1]): 21 nM

SpyTag003-mClover3 (peptide)
decrease in donor (mClover3) peak fluorescence intensity (SpyCatcher003-555): 35%
kobs1 (first phase, 500 nM SpyCatcher003-555) (SpyCatcher003-555): 0.54 s⁻¹
kobs2 (second phase, 500 nM SpyCatcher003-555) (SpyCatcher003-555): 0.016 s⁻¹
kobs3 (third phase, 500 nM SpyCatcher003-555) (SpyCatcher003-555): 0.004 s⁻¹
koff (SpyCatcher003-555): 0.26 s⁻¹
kon (SpyCatcher003-555): 620000 M⁻¹ s⁻¹

SpyTag002-mClover3 (peptide)
kon (SpyCatcher002-555 [2]): 420000 M⁻¹ s⁻¹

VPHIVMVDAYKRYK [SpyTag002 T112H]
effect of Tag mutation on reaction rate (SpyCatcher003-sfGFP [3]): enhanced reaction rate

VPTIVMVDAYKRYK [SpyTag002]
improvement of rate of reaction over SpyTag/SpyCatcher (SpyCatcher002-sfGFP; by phage display selection, SpyTag002 and SpyCatcher002): > 12 fold
second-order rate constant, SpyTag002/SpyCatcher002 (SpyCatcher002-sfGFP; previously shown): 20000 M⁻¹ s⁻¹
association rate constant (kon) (SpyCatcher002-555 [4]): 4.2 ± 0.5 × 10^5 M^−1 s^−1

RGVPHIVMVAAYKRYK [SpyTag003 DA-MBP]
affinity by ITC (SpyCatcher003 [5]): too tight to measure by ITC

SpyTag003-maltose binding protein (MBP) (peptide)
percent completion of the covalent reaction (SpyCatcher003 in excess) (SpyCatcher003 [6]): > 99%
percent completion of the covalent reaction (SpyTag003 in excess) (SpyCatcher003 [6]): > 99%
percent completion of the covalent reaction (10 nM each, 15 min) (SpyCatcher003-sfGFP [7]): > 90%
